# From ChEMBL document CHEMBL1124107, “Antihypertensive thiadiazoles. 1. Synthesis of some 2-aryl-5-hydrazino-1,3,4-thiadiazoles with vasodilator activity” (1988)
# Active and inactive are the calls of the source. The calls are words filed in the database; no cut-off is given here.
# How the values were obtained:
# Rattus norvegicus [1] = assay: Increase in diastolic blood pressure for 0.1 ug/kg intravenous dosing of noradrenaline in pithed rats; assay type: functional, Artery
# Outline: (§1)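 Male rats (200-300 g) pretreated ip with drug or isotonic saline, groups of five, 1 or 2 h before pithing. Halothane anesthesia, tracheal cannulation, CNS destroyed via left orbit and spinal cord, artificial respiration with room air at 50 strokes/min. Pressor responses to iv noradrenaline (0.1-1.0 ug/kg), iv angiotensin (0.03-0.3 ug/kg), or whole sympathetic outflow stimulation.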
# Rattus norvegicus [2] = assay: Increase in diastolic blood pressure for 0.3 ug/kg intravenous dosing of angiotensin in pithed rats; assay type: functional, Artery; outline: as §1
# Rattus norvegicus [3] = assay: Increase in diastolic blood pressure for 0.3 ug/kg intravenous dosing of noradrenaline in pithed rats; assay type: functional, Artery; outline: as §1
# Rattus norvegicus [4] = species: Rattus norvegicus; assay: Increase in diastolic blood pressure for 1 Htz electrical stimulation in the pithed rats; assay type: functional, Artery; outline: as §1
# Rattus norvegicus [5] = assay: Increase in diastolic blood pressure for 1.0 ug/kg intravenous dosing of noradrenaline in pithed rats; assay type: functional, Artery; outline: as §1
# Rattus norvegicus [6] = species: Rattus norvegicus; assay: Increase in diastolic blood pressure for 3 Htz electrical stimulation in the pithed rats; assay type: functional, Artery; outline: as §1
# Rattus norvegicus [7] = species: Rattus norvegicus; assay: Increase in diastolic blood pressure for 6 Htz electrical stimulation in the pithed rats; assay type: functional, Artery; outline: as §1
# Rattus norvegicus [8] = assay: Increase in diastolic blood pressure for 0.03 ug/kg intravenous dosing of angiotensin in pithed rats; assay type: functional, Artery; outline: as §1
# Rattus norvegicus [9] = assay: Increase in diastolic blood pressure for 0.1 ug/kg intravenous dosing of angiotensin in pithed rats; assay type: functional, Artery; outline: as §1
# Rattus norvegicus [10] = assay: Increase in diastolic blood pressure at 0.03 ug/kg intravenous dosing of angiotensin in pithed rats; assay type: functional, Artery; outline: as §1
# Rattus norvegicus [11] = assay: Increase in diastolic blood pressure at 0.1 ug/kg intravenous dosing of angiotensin in pithed rats; assay type: functional, Artery; outline: as §1
# Rattus norvegicus [12] = assay: Increase in diastolic blood pressure at 0.1 ug/kg intravenous dosing of noradrenaline in pithed rats; assay type: functional, Artery; outline: as §1
# Rattus norvegicus [13] = assay: Increase in diastolic blood pressure at 0.3 ug/kg intravenous dosing of angiotensin in pithed rats; assay type: functional, Artery; outline: as §1
# Rattus norvegicus [14] = assay: Increase in diastolic blood pressure at 0.3 ug/kg intravenous dosing of noradrenaline in pithed rats; assay type: functional, Artery; outline: as §1
# Rattus norvegicus [15] = species: Rattus norvegicus; assay: Increase in diastolic blood pressure at 1 Htz electrical stimulation in the pithed rats; assay type: functional, Artery; outline: as §1
# Rattus norvegicus [16] = species: Rattus norvegicus; assay: Increase in diastolic blood pressure at 3 Htz electrical stimulation in the pithed rats; assay type: functional, Artery; outline: as §1
# Rattus norvegicus [17] = species: Rattus norvegicus; assay: Increase in diastolic blood pressure at 6 Htz electrical stimulation in the pithed rats; assay type: functional, Artery; outline: as §1
# Rattus norvegicus [18] = assay: Maximum percentage reduction in mean blood pressure in metacorticoid (DOCA) hypertensive rats at a standard oral dose of 25 mg/kg; assay type: functional
# Outline: (§2)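 DOCA hypertensive rats, n = 3-5. Food removed 18 h before oral dosing; ip injections given to unstarved animals. Blood pressure recorded by pressure transducer under minimal restraint, twice before dosing with drug or isotonic saline vehicle, then at 1, 2, 3, 5 and 22 h. MABP taken as diastolic plus one-third pulse pressure.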
# Rattus norvegicus [19] = assay: Maximum percentage reduction in mean blood pressure in metacorticoid (DOCA) hypertensive rats at a standard oral dose of 50 mg/kg; assay type: functional; outline: as §2
# Rattus norvegicus [20] = assay: Increase in diastolic blood pressure at 1.0 ug/kg intravenous dosing of noradrenaline in pithed rats; assay type: functional, Artery; outline: as §1
# Rattus norvegicus [21] = assay: Maximum percentage reduction in mean blood pressure and heart rate in metacorticoid (DOCA) hypertensive rats at a standard oral dose of 100 mg/kg; IA = Inactive, Maximum percentage fall in MABP <10%; assay type: functional, organism-based; set-up: dose 100 mg/kg; outline: as §2
# Rattus norvegicus [22] = assay: Maximum percentage reduction in mean blood pressure in metacorticoid (DOCA) hypertensive rats at a standard oral dose of 100 mg/kg; assay type: functional; outline: as §2
# Rattus norvegicus [23] = assay: Maximum percentage reduction in mean blood pressure in metacorticoid (DOCA) hypertensive rats at standard intraperitoneal dose of 100 mg/kg; assay type: functional; details: route oral, in the assay text read “oral” for “intraperitoneal”; outline: as §2
# Rattus norvegicus [24] = assay: Maximum percentage reduction in mean blood pressure and heart rate in metacorticoid (DOCA) hypertensive rats at a standard intraperitoneal dose of 100 mg/kg; assay type: functional; details: route oral, in the assay text read “oral” for “intraperitoneal”; outline: as §2
# Rattus norvegicus [25] = assay: Maximum percentage reduction in mean blood pressure and heart rate in metacorticoid (DOCA) hypertensive rats at a standard oral dose of 100 mg/kg
# Rattus norvegicus [26] = assay: Maximum percentage reduction in mean blood pressure and heart rate in metacorticoid (DOCA) hypertensive rats at a standard oral dose of 25 mg/kg; assay type: functional; outline: as §2
# Rattus norvegicus [27] = assay: Maximum percentage reduction in mean blood pressure and heart rate in metacorticoid (DOCA) hypertensive rats at a standard oral dose of 50 mg/kg; assay type: functional; outline: as §2
structure (smiles),measurement,setting,value
COc1cc2nc(N3CCN(C(=O)c4ccco4)CC3)nc(N)c2cc1OC [PRAZOSIN],Increase in blood pressure,Rattus norvegicus [1],23 mmHg
same,Increase in blood pressure,Rattus norvegicus [2],67 mmHg
same,Increase in blood pressure,Rattus norvegicus [3],32 mmHg
same,Increase in blood pressure,Rattus norvegicus [4],18 mmHg
same,Increase in blood pressure,Rattus norvegicus [5],49 mmHg
same,Increase in blood pressure,Rattus norvegicus [6],26 mmHg
same,Increase in blood pressure,Rattus norvegicus [7],31 mmHg
same,Increase in blood pressure,Rattus norvegicus [8],30 mmHg
same,Increase in blood pressure,Rattus norvegicus [9],45 mmHg
CCc1ccccc1-c1nnc(NN)s1.Cl,Increase in blood pressure,Rattus norvegicus [10],2 mmHg
same,Increase in blood pressure,Rattus norvegicus [11],6 mmHg
same,Increase in blood pressure,Rattus norvegicus [12],8 mmHg
same,Increase in blood pressure,Rattus norvegicus [13],25 mmHg
same,Increase in blood pressure,Rattus norvegicus [14],14 mmHg
same,Increase in blood pressure,Rattus norvegicus [15],14 mmHg
same,Increase in blood pressure,Rattus norvegicus [16],25 mmHg
same,Increase in blood pressure,Rattus norvegicus [17],32 mmHg
same,Reduction,Rattus norvegicus [18],42%
same,Reduction,Rattus norvegicus [19],54%
same,Increase in blood pressure,Rattus norvegicus [20],22 mmHg
CCCCCCOc1ccccc1-c1nnc(NN)s1,Reduction,Rattus norvegicus [21],inactive
Cl.NNc1nnc(-c2ccccc2F)s1,Reduction,Rattus norvegicus [22],31%
Cl.NNc1nnc(-c2ccccc2I)s1,Reduction,Rattus norvegicus [22],58%
same,Reduction,Rattus norvegicus [19],24%
Cc1cccc(-c2nnc(NN)s2)c1.Cl,Reduction,Rattus norvegicus [22],29%
CCCOc1ccccc1-c1nnc(NN)s1.Cl,Reduction,Rattus norvegicus [22],46%
NNc1nncc2ccccc12 [HYDRALAZINE],Increase in blood pressure,Rattus norvegicus [1],8 mmHg
same,Increase in blood pressure,Rattus norvegicus [2],38 mmHg
same,Increase in blood pressure,Rattus norvegicus [3],15 mmHg
same,Increase in blood pressure,Rattus norvegicus [4],28 mmHg
same,Increase in blood pressure,Rattus norvegicus [5],28 mmHg
same,Increase in blood pressure,Rattus norvegicus [6],42 mmHg
same,Increase in blood pressure,Rattus norvegicus [7],54 mmHg
same,Increase in blood pressure,Rattus norvegicus [8],8 mmHg
same,Increase in blood pressure,Rattus norvegicus [9],21 mmHg
Cl.NNc1nnc(-c2ccc(Cl)cc2)s1,Reduction,Rattus norvegicus [23],28%
NNc1nnc(-c2c(Cl)cccc2Cl)s1,Reduction,Rattus norvegicus [22],50%
Cl.NNc1nnc(-c2ccc(Cl)c(Cl)c2)s1,Reduction,Rattus norvegicus [22],17%
Cl.NNc1nnc(-c2cccs2)s1,Reduction,Rattus norvegicus [22],35%
Cc1ccsc1-c1nnc(NN)s1.Cl,Reduction,Rattus norvegicus [22],48%
Cc1ccc(-c2nnc(NN)s2)cc1.Cl,Reduction,Rattus norvegicus [22],28%
Cc1ccc(C)c(-c2nnc(NN)s2)c1.Cl,Reduction,Rattus norvegicus [22],50%
Cc1cc(C)cc(-c2nnc(NN)s2)c1.Cl,Reduction,Rattus norvegicus [22],18%
Cl.NNc1nnc(-c2ccccc2-c2ccccc2)s1,Reduction,Rattus norvegicus [22],18%
COc1ccc(Cl)c(OC)c1-c1nnc(NN)s1.Cl,Reduction,Rattus norvegicus [22],53%
NNc1nnc(-c2ccco2)s1,Reduction,Rattus norvegicus [22],39%
Cc1ccc(-c2nnc(NN)s2)cc1C.Cl,Reduction,Rattus norvegicus [22],22%
Cl.NNc1nnc(-c2cccc(C(F)(F)F)c2)s1,Reduction,Rattus norvegicus [22],21%
Cc1ccc(-c2nnc(NN)s2)c(C)c1.Cl,Reduction,Rattus norvegicus [22],61%
Cl.NNc1nnc(-c2ccccc2[N+](=O)[O-])s1,Reduction,Rattus norvegicus [22],26%
COc1ccccc1-c1nnc(NN)s1.Cl,Reduction,Rattus norvegicus [22],46%
same,Reduction,Rattus norvegicus [19],39%
CSc1ccccc1-c1nnc(NN)s1.Cl,Reduction,Rattus norvegicus [22],41%
Cl.NNc1nnc(-c2cccc(O)c2)s1,Reduction,Rattus norvegicus [22],16%
Cc1ccc(F)cc1-c1nnc(NN)s1.Cl,Reduction,Rattus norvegicus [22],63%
Cl.NNc1nnc(-c2cccc(Cl)c2)s1,Reduction,Rattus norvegicus [22],20%
Cl.NNc1nnc(-c2ccccc2)s1,Reduction,Rattus norvegicus [22],42%
CCC[S+]([O-])c1ccccc1-c1nnc(NN)s1.Cl (stereo not given),Reduction,Rattus norvegicus [22],48%
Cl.NNc1nnc(-c2cccc3ccccc23)s1,Reduction,Rattus norvegicus [22],26%
Cl.NNc1nnc(-c2ccc(C(F)(F)F)cc2)s1,Reduction,Rattus norvegicus [22],21%
Cl.NNc1nnc(-c2ccsc2)s1,Reduction,Rattus norvegicus [22],33%
Cc1cccc(C)c1-c1nnc(NN)s1.Cl,Reduction,Rattus norvegicus [22],54%
C[S+]([O-])c1ccccc1-c1nnc(NN)s1.Cl (stereo not given),Increase in blood pressure,Rattus norvegicus [10],4 mmHg
same,Increase in blood pressure,Rattus norvegicus [11],11 mmHg
same,Increase in blood pressure,Rattus norvegicus [12],6 mmHg
same,Increase in blood pressure,Rattus norvegicus [13],29 mmHg
same,Increase in blood pressure,Rattus norvegicus [14],10 mmHg
same,Increase in blood pressure,Rattus norvegicus [15],19 mmHg
same,Increase in blood pressure,Rattus norvegicus [16],34 mmHg
same,Increase in blood pressure,Rattus norvegicus [17],47 mmHg
same,Reduction,Rattus norvegicus [18],31%
same,Reduction,Rattus norvegicus [19],45%
same,Increase in blood pressure,Rattus norvegicus [20],21 mmHg
Cl.NNc1nnc(-c2ccccc2Br)s1,Reduction,Rattus norvegicus [22],48%
CC(C)(C)c1ccccc1-c1nnc(NN)s1,Reduction,Rattus norvegicus [22],58%
Cl.NNc1nnc(-c2ccccn2)s1,Reduction,Rattus norvegicus [22],21%
Cc1cccc(-c2nnc(NN)s2)c1C.Cl,Reduction,Rattus norvegicus [22],50%
Cc1cc(F)ccc1-c1nnc(NN)s1.Cl,Reduction,Rattus norvegicus [22],58%
Cl.NNc1nnc(-c2ccccc2C(F)(F)F)s1,Reduction,Rattus norvegicus [22],49%
same,Reduction,Rattus norvegicus [19],33%
COc1ccc(-c2nnc(NN)s2)cc1OC.Cl,Reduction,Rattus norvegicus [24],24%
Nc1cc(N2CCCCC2)nc(N)[n+]1[O-] [MINOXIDIL],Increase in blood pressure,Rattus norvegicus [1],10 mmHg
same,Increase in blood pressure,Rattus norvegicus [2],25 mmHg
same,Increase in blood pressure,Rattus norvegicus [3],25 mmHg
same,Increase in blood pressure,Rattus norvegicus [4],9 mmHg
same,Increase in blood pressure,Rattus norvegicus [5],45 mmHg
same,Increase in blood pressure,Rattus norvegicus [6],25 mmHg
same,Increase in blood pressure,Rattus norvegicus [7],31 mmHg
same,Increase in blood pressure,Rattus norvegicus [8],6 mmHg
same,Increase in blood pressure,Rattus norvegicus [9],13 mmHg
same,Reduction,Rattus norvegicus [25],42%
Cc1ccccc1-c1nnc(NN)s1.Cl,Increase in blood pressure,Rattus norvegicus [1],10 mmHg
same,Increase in blood pressure,Rattus norvegicus [2],50 mmHg
same,Increase in blood pressure,Rattus norvegicus [3],16 mmHg
same,Increase in blood pressure,Rattus norvegicus [4],16 mmHg
same,Increase in blood pressure,Rattus norvegicus [5],29 mmHg
same,Increase in blood pressure,Rattus norvegicus [6],32 mmHg
same,Increase in blood pressure,Rattus norvegicus [7],41 mmHg
same,Increase in blood pressure,Rattus norvegicus [8],12 mmHg
same,Increase in blood pressure,Rattus norvegicus [9],28 mmHg
same,Reduction,Rattus norvegicus [26],33%
same,Reduction,Rattus norvegicus [27],48%
COc1cccc(-c2nnc(NN)s2)c1.Cl,Reduction,Rattus norvegicus [22],18%
Cl.NNc1nnc(-c2ccccc2Cl)s1,Reduction,Rattus norvegicus [22],21%
COc1cccc(OC)c1-c1nnc(NN)s1.Cl,Reduction,Rattus norvegicus [22],33%
